# Source: publication PMC6911266 (Nature, 2019)
# Where “and” joins values, the source holds several entries; their conditions need not be identical. Equal entries are not always repeated. Where two headings read alike, the source gives them in different places.
# T1: PfCRT 7G8 (Plasmodium falciparum, UniProt W7FI62)
# T1 sequence (W7FI62 1-424): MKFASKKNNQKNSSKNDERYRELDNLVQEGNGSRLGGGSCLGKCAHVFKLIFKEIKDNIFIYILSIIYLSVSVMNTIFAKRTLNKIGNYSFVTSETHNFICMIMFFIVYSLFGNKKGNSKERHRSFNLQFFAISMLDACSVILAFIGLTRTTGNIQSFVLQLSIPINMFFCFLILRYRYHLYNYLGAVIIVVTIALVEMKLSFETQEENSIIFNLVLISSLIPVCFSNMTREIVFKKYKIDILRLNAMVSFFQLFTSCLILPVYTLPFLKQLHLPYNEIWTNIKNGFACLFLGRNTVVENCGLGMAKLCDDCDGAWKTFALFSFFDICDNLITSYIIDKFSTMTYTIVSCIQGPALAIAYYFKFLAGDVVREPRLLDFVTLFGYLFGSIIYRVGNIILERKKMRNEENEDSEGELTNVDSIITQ
# T2: PfCRT 7G8+C289A (Plasmodium falciparum, UniProt W7FI62, C289A)
# T2 sequence (W7FI62 1-424 C289A): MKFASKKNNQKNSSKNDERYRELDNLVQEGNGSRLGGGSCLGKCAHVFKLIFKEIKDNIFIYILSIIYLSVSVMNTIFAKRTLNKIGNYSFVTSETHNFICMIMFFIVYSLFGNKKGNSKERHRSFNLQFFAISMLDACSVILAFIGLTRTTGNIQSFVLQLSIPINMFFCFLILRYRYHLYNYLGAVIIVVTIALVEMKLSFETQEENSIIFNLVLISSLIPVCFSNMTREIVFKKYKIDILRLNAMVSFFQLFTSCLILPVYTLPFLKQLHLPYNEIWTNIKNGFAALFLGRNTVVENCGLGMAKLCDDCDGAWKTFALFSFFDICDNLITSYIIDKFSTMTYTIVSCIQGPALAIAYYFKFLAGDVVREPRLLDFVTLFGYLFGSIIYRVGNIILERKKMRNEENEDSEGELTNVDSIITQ
# T3: PfCRT 7G8+C301A (Plasmodium falciparum, UniProt W7FI62, C301A)
# T3 sequence (W7FI62 1-424 C301A): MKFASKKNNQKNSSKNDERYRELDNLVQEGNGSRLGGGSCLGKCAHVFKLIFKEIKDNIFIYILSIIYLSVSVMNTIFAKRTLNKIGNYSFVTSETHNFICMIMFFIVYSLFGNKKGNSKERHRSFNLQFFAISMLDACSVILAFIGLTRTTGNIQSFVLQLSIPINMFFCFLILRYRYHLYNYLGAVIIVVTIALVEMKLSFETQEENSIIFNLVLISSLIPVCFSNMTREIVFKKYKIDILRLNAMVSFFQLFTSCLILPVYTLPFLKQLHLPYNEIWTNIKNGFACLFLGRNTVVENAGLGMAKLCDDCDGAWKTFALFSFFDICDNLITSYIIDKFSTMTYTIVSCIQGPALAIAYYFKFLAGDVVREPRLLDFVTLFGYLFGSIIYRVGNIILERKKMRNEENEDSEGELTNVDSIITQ
# How the values were obtained:
# [1] = target: T1, PfCRT 7G8; assay: Scintillation proximity assay; format: binding; conditions: for competition of [3H]-Arg binding (in words): 125 nM [3H]-Arg, 1 μM CQ or PPQ, 0.1 μM amodiaquine, 1 mM Arg, Lys or Leu
# [2] = target: T2, PfCRT 7G8+C289A; assay: Transport; format: biochemical; conditions: read-out: IC50 (concentration yielding half-maximal reduction of [3H]-CQ transport); 100 nM [3H]-CQ, 1 min
# Summary of the method: (§1)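 Proteoliposomes with the PfCRT variant (40 ng PfCRT per assay) have a lumen of 100 mM KPi, pH 7.5, with 2 mM β-mercaptoethanol. They are diluted into 100 mM Tris/Mes, pH 5.5, with 100 nM [3H]-CQ (5.45 Ci/mmol) and increasing β-mercaptoethanol, and uptake runs for 1 min. Values are corrected for mock uptake on nitrocellulose filters and for control liposomes lacking PfCRT. IC50 is the β-mercaptoethanol concentration halving transport.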
# [3] = target: T3, PfCRT 7G8+C301A; assay: Transport; format: biochemical
# Summary of the method: as §1
# [4] = target: T1, PfCRT 7G8; format: biochemical
# [5] = system: P. falciparum 7G8^7G8 parasite line; assay: Parasite drug susceptibility assay; format: cell-based, Plasmodium falciparum; conditions: 72 h, asynchronous asexual blood stages
# Summary of the method: (§2)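 Asynchronous asexual blood-stage parasites were seeded at 0.3% parasitemia and 1% hematocrit into 2-fold, 10-point test compound dilutions. Incubation was 72 h at 37°C under 5% O2/5% CO2/90% N2. Final parasitemia was read by flow cytometry. IC50 came from nonlinear regression, 4 independent assays in duplicate, with two-tailed Mann-Whitney U tests.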
# [6] = system: P. falciparum WT (3D7) parasite line; assay: Parasite drug susceptibility assay; format: cell-based, Plasmodium falciparum; conditions: 72 h, asynchronous asexual blood stages
# Summary of the method: as §2
# [7] = system: P. falciparum 7G8^7G8+F145I parasite line; assay: Parasite drug susceptibility assay; format: cell-based, Plasmodium falciparum; conditions: 72 h, asynchronous asexual blood stages
# Summary of the method: as §2
# [8] = system: P. falciparum 7G8^7G8+C350R parasite line; assay: Parasite drug susceptibility assay; format: cell-based, Plasmodium falciparum; conditions: 72 h, asynchronous asexual blood stages
# Summary of the method: as §2
# [9] = system: P. falciparum Dd2^Dd2 parasite line; assay: Parasite drug susceptibility assay; format: cell-based, Plasmodium falciparum; conditions: 72 h, asynchronous asexual blood stages
# Summary of the method: as §2
# [10] = target: T4, Plasmodium falciparum chloroquine resistance transporter PfCRT, 7G8 isoform (Plasmodium falciparum (isolate 7G8), UniProt W7FI62); assay: radioligand binding
# [11] = target: T4, Plasmodium falciparum chloroquine …; assay: radioligand binding; remark: listed apart in the source
# [12] = target: T4, Plasmodium falciparum chloroquine …; assay: radioligand binding; remark: listed apart in the source
# [13] = substrate: N=C(N)NCCC[C@H](N)C(=O)O; assay: cells, lysate or membranes named
# [14] = read-out: IC50 (concentration yielding half-maximal reduction of [3H]-CQ transport), 100 nM [3H]-CQ, 1 min
molecule,measurement,setting,value
NCCCC[C@H](N)C(=O)O [lysine],competition of [3H]-Arg binding (in words),[1],effectively competed
OCCS [β-mercaptoethanol],IC50,[2],2580 ± 390 µM
same,remaining [3H]-CQ transport activity,[3]; compared to the activity in the absence of the reducing agent,60.2 ± 8.2%
same,IC50,[3]; [14],4170 ± 160 µM
same,IC50,[4]; [14],1240 ± 140 µM
COc1ccc(CCN(C)CCCC(C#N)(c2ccc(OC)c(OC)c2)C(C)C)cc1OC (stereo not drawn) [verapamil],inhibition of [3H]-CQ and [3H]-Arg uptake (in words),[4],partial to strong inhibition
CCN(CC)Cc1cc(Nc2ccnc3cc(Cl)ccc23)ccc1O [amodiaquine],competition of [3H]-Arg binding (in words),[1],effectively competed
"CCNCCCC(C)Nc1ccnc2cc(Cl)ccc12 (stereo not drawn) [md-CQ, monodesethyl-chloroquine]",IC50,[5],0.919 ± 0.125 µM
same,IC50,[6],0.0486 ± 0.0031 µM
same,IC50,[7],0.0478 ± 0.0025 µM
same,IC50,[8],0.0365 ± 0.002 µM
same,IC50,[9],1.8 ± 0.199 µM
"N=C(N)NCCC[C@H](N)C(=O)O [Arg, arginine]",competition of [3H]-Arg binding (in words),[1],effectively competed
same,EC50,"[1]; half-maximal binding constant (EC50) of [3H]-Arg binding, SPA, isotopic dilution of 125 nM [3H]-Arg with non-radiolabeled Arg",~400 µM and 397 µM
same,"Vmax, transport in proteoliposomes","[4]; initial rates over 3 s, Michaelis-Menten fit",190 nmol/mg/min
same,time course of uptake (in words),[4]; pH gradient 5.5–7.5 and membrane potential (valinomycin),maximal within one minute
"Fab CTC (Fab, V domains shown) VH: EVQLVESGGGLVQPGGSLRLSCAASGFNVSYSYIHWVRQAPGKGLEWVASIYPYSGYTSYADSVKGRFTISADTSKNTAYLQMNSLRAEDTAVYYCARYGSNYSFWYRGSSVTYAIDYWGQGTLVTVSS VL: DIQMTQSPSSLSASVGDRVTITCRASQSVSSAVAWYQQKPGKAPKLLIYSASSLYSGVPSRFSGSRSGTDFTLTISSLQPEDFATYYCQQSSTWPITFGQGTKVEIK",IC50,[10],0.15 µM
same,IC50,[11],0.2 µM
same,IC50,[12],0.18 µM
PfCRT 7G8 (Plasmodium falciparum 7G8) (protein) MKFASKKNNQKNSSKNDERYRELDNLVQEGNGSRLGGGSCLGKCAHVFKLIFKEIKDNIFIYILSIIYLSVSVMNTIFAKRTLNKIGNYSFVTSETHNFICMIMFFIVYSLFGNKKGNSKERHRSFNLQFFAISMLDACSVILAFIGLTRTTGNIQSFVLQLSIPINMFFCFLILRYRYHLYNYLGAVIIVVTIALVEMKLSFETQEENSIIFNLVLISSLIPVCFSNMTREIVFKKYKIDILRLNAMVSFFQLFTSCLILPVYTLPFLKQLHLPYNEIWTNIKNGFACLFLGRNTVVENCGLGMAKLCDDCDGAWKTFALFSFFDICDNLITSYIIDKFSTMTYTIVSCIQGPALAIAYYFKFLAGDVVREPRLLDFVTLFGYLFGSIIYRVGNIILERKKMRNEENEDSEGELTNVDSIITQ,Km,[13],1.30 ± 0.20 µM
same,Vmax,[13],189.2 ± 9.1 nmol/mg/min
